# FLuc stim CS – affects firefly luciferase, flagging false hits in luciferase stimulation screens; ATPlite luciferase biochemical, luminescence, 10 min; 0 = ATP-free wells, 1 = DMSO control; 200,000 tested, under 10 active; AID 1027; activation factor at 10 µM;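 active means luciferase activation factor, scaled between plate controls, of at least 2 with compound at 10 µM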
# Target sequence (P08659 whole entry, looked up): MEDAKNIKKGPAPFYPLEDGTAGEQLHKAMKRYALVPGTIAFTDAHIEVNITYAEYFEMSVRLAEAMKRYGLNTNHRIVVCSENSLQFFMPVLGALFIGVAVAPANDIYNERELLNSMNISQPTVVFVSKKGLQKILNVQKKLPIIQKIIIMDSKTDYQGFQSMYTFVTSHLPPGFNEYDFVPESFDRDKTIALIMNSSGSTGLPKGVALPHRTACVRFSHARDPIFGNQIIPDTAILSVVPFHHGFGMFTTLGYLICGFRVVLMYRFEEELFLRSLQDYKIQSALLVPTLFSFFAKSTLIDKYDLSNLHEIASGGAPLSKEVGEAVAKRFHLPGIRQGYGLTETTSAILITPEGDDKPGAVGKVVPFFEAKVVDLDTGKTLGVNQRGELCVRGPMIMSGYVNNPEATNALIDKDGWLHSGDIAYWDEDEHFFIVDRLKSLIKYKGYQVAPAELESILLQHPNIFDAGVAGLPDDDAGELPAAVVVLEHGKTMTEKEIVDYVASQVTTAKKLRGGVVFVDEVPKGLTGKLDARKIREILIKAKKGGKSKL
#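 System: cell-free luciferase reagent; medium: PBS as buffer for the ATP substrate; doses: test compounds dosed from 2 mM stocks in 100% DMSO; incubation: 10 min, room temperature; measured by: luminescence from luciferase reaction; read-out: luciferase activation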
# APP 5'UTR act – APP 5'UTR luciferase reporter activation | SH-SY5Y APP 5'UTR luciferase reporter, luminescence; zero percent = DMSO vehicle wells | activation, % at 2 µM | actives 1% (n = 190,000) | AID 1276;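 active means activation above a set limit, based on mean plus 3 SD of controls, cut at about 140% in these data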
# FLuc inhib CS – counter-screen for luciferase assay inhibitors: firefly luciferase inhibition | P08659 | ATPLite firefly luciferase biochemical luminescence, 10 min | inhibition, % at 10 µM | actives 1.5% (n = 200,000) | AID 1006;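 active means inhibition above about 50% when tested at 10 µM, limit read from the data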
# NF-kB neuron act – NF-kB expression increase, human neuronal cells; actives 1.6% (n = 190,000); fold change at 12.5 µM; NF-kB reporter expression; active compounds read high; in the data active means fold change above about 3.3
# sdo1 growth – compounds rescuing growth of sdo1-depleted yeast, bone marrow failure model | S. cerevisiae sdo1-depleted JHY4D growth rescue, OD600 30 h; active compounds read high; pdr5 snq2 efflux-pump mutant strain | z-score at 10 µM | actives 0.21% (n = 140,000) | AID 817;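 active means z-score above 3 at both the 24 hr and the 30 hr optical density reads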
# STAT1 activator – activators of IFN-gamma induced STAT1 signaling; NIH 3T3 STAT1-luciferase reporter, luminescence; 100% = IFN-gamma alone, no compound; activation (% of control), % at 5.5 µM; actives 2.6% (n = 200,000); AID 932;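 active means activation above the screen-wide mean activation plus 3 SD, cut at about 130% in these data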
# Numbers stand for hits; – = inactive; · = no result shown. The list is not random: actives were taken first. Their share in the collection is about 4.3%.
SMILES,FLuc stim CS,APP 5'UTR act,FLuc inhib CS,NF-kB neuron act,sdo1 growth,STAT1 activator
CC(C)OC(=O)CC(=O)CSc1nc2c(cc1C#N)CCCCC2,–,–,–,4.3,–,–
C=CCOc1c(Cl)cc(CNc2ccc(N(C)C)cc2)cc1OC,–,–,–,–,–,137
C/C(=C\c1ccccc1)C(=O)NCCc1ccccc1,–,177,–,4.5,·,–
CCCCCNCc1ccc(OCc2ccc(Cl)nc2)c(OC)c1,–,–,–,–,–,–
Cc1cccc2nc(CSc3ccccc3N)cn12,·,–,·,4.6,–,140
COc1ccc(CCNC(=O)C(=O)NCc2ccccn2)cc1,–,–,–,–,·,–
O=C(CCS(=O)(=O)c1cccs1)NC1CCCCCC1,–,–,–,–,–,130
O=C(COc1ccc2ccccc2c1)Nc1nccs1,–,190.1,83.8,6.51,·,–
Cc1ccc(NC(=S)N/C(=N/S(=O)(=O)c2ccccc2)c2ccccc2)cc1,–,–,–,–,–,143
Cc1cccc(Sc2c([N+](=O)[O-])ncn2C)c1,–,–,52,–,–,–
Cc1cc(NC(=O)c2ccc3c(c2)OCCO3)ccc1NC(=O)c1ccco1,–,–,82,–,·,–
CC(=O)Nc1ccc2c(c1)OCO2,–,–,–,–,·,–
CCOc1ccc(-c2nnc(-c3cccs3)o2)cc1OCC,–,–,–,–,–,–
CC(NS(=O)(=O)c1ccccc1)C(c1cccs1)N1CCN(C)CC1 (configuration not stated),–,–,–,–,–,–
CC(=O)c1cccc(NC(=S)NC(=O)c2ccc(C)cc2)c1,–,–,–,3.51,·,137.6
Cc1ccc(-c2nc3ccccc3[nH]2)cc1NC(=O)c1ccco1,–,–,–,–,–,–
Cc1ccsc1C1Nc2ccccc2-c2nc3ccccc3n21 (configuration not stated),–,–,–,–,–,129
COc1ccc(-c2nnc(SC(C)C(=O)NCc3ccc4c(c3)OCO4)n2Cc2ccco2)cc1 (configuration not stated),–,–,–,–,–,–
CN(C)C(=S)c1ccc(N(C)C)cc1,–,–,–,–,·,–
COC(=O)c1ccc(Oc2cc(C)nc(-n3nc(C)cc3C)n2)cc1,–,–,–,3.9,–,–
CCc1ccc(OCc2nc(-c3ccccn3)no2)c(Br)c1,–,181,55,–,–,–
COc1ccc2c(c1)Cc1sc(NC(=O)c3ccccc3)nc1-2,–,–,–,–,–,133.6
COc1ccccc1-c1cc(C(F)(F)F)c(C#N)c(=O)[nH]1,–,–,–,–,·,–
CC(C)(C)c1ccc(C(=O)c2c[nH]c(C(=O)O)c2)cc1,–,–,–,–,·,142.2
COc1cccc2cc(C(=O)c3ccccc3)oc12,–,–,–,–,·,137
SMILES,FLuc stim CS,APP 5'UTR act,FLuc inhib CS,NF-kB neuron act,sdo1 growth,STAT1 activator
COc1ccc(/C=N/Nc2ncc(-c3ccccc3)cn2)c(OC)c1,–,–,–,–,–,–
COC(=O)c1ccc(Oc2nc(C)cc(Oc3ccccc3)n2)cc1,–,–,–,–,–,–
CC1(C(=O)OCC(=O)Nc2cccc(S(=O)(=O)NC3=NCCCCC3)c2)CC1(Cl)Cl (configuration not stated),–,–,–,–,·,–
COc1cc(-c2nnc(-c3cccs3)o2)cc(OC)c1OC,–,–,–,–,–,–
COc1ccc(-n2c(C)cc(/C=N/Nc3nnc(C)n3N)c2C)cc1,–,–,–,–,–,131
COC(=O)c1[nH]c2ccc(Br)cc2c1NC(=O)CN1CCN(C2CCCCC2)CC1,–,–,–,4.05,–,–
OC1CCC(NC(=S)Nc2ccc(SC(F)F)cc2)CC1 (configuration not stated),–,–,–,–,·,129
Cc1ccc(CSc2nc3c(c(N(C)C)n2)CCCC3)cc1,–,–,–,–,–,–
COc1ccc(/C=N/N=C(\N)c2nonc2N)cc1,–,191,52,9.4,·,–
COc1ccc(S(=O)(=O)N(C)C)cc1NC(=O)CSc1nncs1,–,–,–,–,·,–
[O-][N+]1=c2ccc(Nc3ccccc3)cc2=NC12CCCCC2,–,–,–,–,–,134
Cc1ccccc1Nc1c(-c2ccc(N3CCOCC3)cc2)nc2ncccn12,–,–,59.0,–,·,–
CC(C)(C)NC(=O)CC1C(=O)NCCN1Cc1c(F)cccc1Cl (configuration not stated),–,–,–,–,·,–
Nc1c(C(=O)Nc2ccc(F)cc2)sc(=S)n1-c1ccccc1F,–,–,–,–,·,131
COc1ccc(C(=O)OCN2C(=O)c3ccccc3C2=O)cc1,–,–,–,–,·,–
N=C1S/C(=C\c2ccc(-c3cccc(Cl)c3)o2)C(=O)N1c1nccs1,–,–,–,–,–,–
COC(=O)C1(S(=O)(=O)c2ccc(C)cc2)CCOCC1,–,–,–,–,–,–
CC(C)Sc1nc(-c2cccs2)nc2c1c(=O)n(C)c(=O)n2C,–,–,–,–,·,–
COc1ccc(N/C=C/C(=O)c2ccc(Oc3ncccn3)cc2)cc1,–,–,–,–,–,–
N/C(=N\c1nc2ccccc2o1)NC(=O)c1ccccc1NC(=O)c1ccccc1,–,–,–,–,–,–
CC(=O)OCC(=O)N1N=C(c2ccc3ccccc3c2)CC1c1ccccc1 (configuration not stated),–,–,–,–,·,138.8
C=CCn1c(SCC(=O)Nc2ccc(-c3nc4ccc(C)cc4s3)cc2)nnc1-c1ccncc1,–,160,–,–,–,130
Cc1ccc2nc(-c3ccc(S(=O)(=O)N4CCOCC4)cc3)cn2c1,–,–,–,–,–,–
COc1ccc2c(c1)NC(c1cc(Cl)cc(Cl)c1O)c1cccn1-2 (configuration not stated),–,–,–,3.7,·,–
O=C(O)c1ccc(C2CCCCC2)cn1,–,–,–,–,–,–
SMILES,FLuc stim CS,APP 5'UTR act,FLuc inhib CS,NF-kB neuron act,sdo1 growth,STAT1 activator
Cc1nc(-c2ccc(NC(=O)CC(C)C)cc2)cs1,–,–,67.8,–,–,129.3
O=c1cc(-c2ccc(O)cc2)oc2ccc(O)cc12,–,–,–,4.1,·,150
Cc1ccc(CC2CC(=O)N(c3ccc(Cl)cn3)C2=O)cc1 (configuration not stated),–,–,–,–,–,–
CCc1nc(Sc2nc(C)cc(C)n2)c2oc3ccccc3c2n1,–,·,–,4.3,–,–
O=[N+]([O-])c1nn(-c2ccc3c(c2)OCCO3)n(O)c1=NCCC1=CCCCC1,–,–,–,–,·,–
CCC(C)(C)C1CCc2c(sc(NC(=O)c3cccs3)c2C(N)=O)C1 (configuration not stated),–,–,–,–,–,–
CCOc1ccccc1C1C2=C(COC2=O)Nc2cc3c(cc21)OCO3 (configuration not stated),–,–,–,3.3,·,–
ClC1(Cl)CC1CSc1nc2ccccc2[nH]1 (configuration not stated),–,–,–,–,·,–
O=c1oc(Nc2cccc(F)c2)nc2ccccc12,–,–,–,–,–,–
Cc1ccc(-c2cc(=O)c3cc(F)ccc3[nH]2)cc1,–,–,–,–,–,–
COc1ccc(-c2cc(=O)c3c(O)c(OC)c(O)cc3o2)cc1,–,152,90,9,·,–
Cn1c(SCC(=O)N2CCCC2=O)nnc1-c1ccccc1F,–,–,–,–,·,–
Cc1nc2ccccc2nc(C)c1=NO,–,–,–,–,–,138

# Assay outcomes: PubChem, several laboratories
